The values that follow come from ChEMBL document CHEMBL4732211, “Multifunctional agents based on benzoxazolone as promising therapeutic drugs for diabetic nephropathy” (Eur J Med Chem, 2021).

SMILES strings stand for the structures. The source made the active and inactive calls. No cut-off for these calls is given here.

The test system of experiment [1] is Mus musculus. Nature of the experiment: Antidiabetic activity in STZ-induced Kunming mouse model of diabetes assessed as reduction in blood glucose level at 160 mg/kg, po administered daily via gavage for 8 weeks and measured at week 6. The experiment is classed as functional. The following applies: 1008 h, time 6 weeks.
The subject of experiment [2] is Mus musculus. Nature of the experiment: Reno-protective activity in STZ-induced Kunming mouse model of diabetes assessed as urinary total protein excretion at 160 mg/kg, po administered daily via gavage for 8 weeks and measured at week 6 relative to control. The following applies: time 6 weeks. It is filed as functional.
The subject of experiment [3] is Mus musculus. Nature of the experiment: Antioxidant activity in STZ-induced diabetic Kunming mouse assessed as increase in SOD level in kidney at 160 mg/kg, po administered daily via gavage for 8 weeks and measured at 6 hrs post-final drug dose. The experiment is classed as functional.
Experiment [4] concerns the target Aldo-keto reductase family 1 member B1 (Rattus norvegicus, UniProt P07943). Nature of the experiment: Inhibition of Wistar rat lens ALR2 assessed as reduction in NADPH oxidation using D,L-glyceraldehyde and NADPH as substrate preincubated for 10 mins followed by substrate addition and measured for 4 mins by spectrophotometric analysis. The experiment is classed as tissue-based.

The test system of experiment [5] is Mus musculus. As to the kind of experiment: Antidiabetic activity in STZ-induced Kunming mouse model of diabetes assessed as reduction in blood glucose level at 160 mg/kg, po administered daily via gavage for 8 weeks and measured at week 4. It is filed as functional. The conditions noted are these: 672 h, time 4 weeks.
For experiment [6], the system named is Mus musculus. As to the kind of experiment: Reno-protective activity in STZ-induced Kunming mouse model of diabetes assessed as urinary total protein excretion at 160 mg/kg, po administered daily via gavage for 8 weeks and measured at week 8 relative to control. The experiment is classed as functional.
For experiment [7], the system named is Mus musculus. As to the kind of experiment: Antidiabetic activity in STZ-induced Kunming mouse model of diabetes assessed as reduction in blood glucose level at 80 mg/kg, po administered daily via gavage for 8 weeks and measured at week 4. The experiment is classed as functional. The conditions noted are these: 672 h, time 4 weeks.
Experiment [8] concerns Mus musculus. As to the kind of experiment: Reno-protective activity in STZ-induced Kunming mouse model of diabetes assessed as reduction in albumin to creatinine ratio at 160 mg/kg, po administered daily via gavage for 8 weeks. The conditions noted are these: 1344 h. It is filed as functional.
The subject of experiment [9] is Mus musculus. Nature of the experiment: Antioxidant activity in STZ-induced diabetic Kunming mouse assessed as increase in SOD level in kidney at 80 mg/kg, po administered daily via gavage for 8 weeks and measured at 6 hrs post-final drug dose. It is filed as functional.
Experiment [10] deals with Mus musculus. As to the kind of experiment: Antioxidant activity in STZ-induced diabetic Kunming mouse assessed as rise in liver MDA level at 160 mg/kg, po administered daily via gavage for 8 weeks and measured at 6 hrs post-final drug dose relative to normal group. The experiment is classed as functional.
Experiment [11] concerns Mus musculus. Nature of the experiment: Antidiabetic activity in STZ-induced Kunming mouse model of diabetes assessed as reduction in blood glucose level at 80 mg/kg, po administered daily via gavage for 8 weeks and measured at week 8. It is filed as functional. The following applies: 1344 h.
Experiment [12] concerns Mus musculus. Nature of the experiment: Antidiabetic activity in STZ-induced Kunming mouse model of diabetes assessed as reduction in blood glucose level at 80 mg/kg, po administered daily via gavage for 8 weeks and measured at week 6. The conditions noted are these: 1008 h, time 6 weeks. The experiment is classed as functional.
Experiment [13] concerns Mus musculus. Nature of the experiment: Antidiabetic activity in STZ-induced Kunming mouse model of diabetes assessed as reduction in blood glucose level at 160 mg/kg, po administered daily via gavage for 8 weeks and measured at week 8. The experiment is classed as functional. The following applies: 1344 h.
Experiment [14] has as its system Mus musculus. Nature of the experiment: Antidiabetic activity in STZ-induced Kunming mouse model of diabetes assessed as reduction in blood glucose level at 80 mg/kg, po administered QD via gavage for 4 weeks and measured at week 2 to 4. It is filed as functional, organism-based. The conditions noted are these: time 2-4 weeks.
Experiment [15] relates to Mus musculus. As to the kind of experiment: Reno-protective activity in STZ-induced Kunming mouse model of diabetes assessed as reduction in urinary total protein excretion at 80 mg/kg, po administered QD via gavage for 4 weeks and measured at week 2 to 4. The experiment is classed as functional, organism-based. The conditions noted are these: time 2-4 weeks.
The target in experiment [16] is Aldo-keto reductase family 1 member B1 (Rattus norvegicus) (UniProt P07943). Nature of the experiment: Noncompetitive inhibition of Wistar rat lens ALR2 at 0.025 mM using varying level of D,L-glyeraldehyde as substrate in presence of NADPH by double reciprocal plot analysis. The experiment is classed as tissue-based. In a few lines:
(§1)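 Rat ALR2 kinetics run under the assay conditions with inhibitor at 10 and 5 nM. Either D,L-glyceraldehyde varied (7.5-0.94 mM) with cofactor 0.025 mM, or NADPH varied (25-3.125) with glyceraldehyde 2.5 mM. Mode assigned from double-reciprocal plots.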

The test system of experiment [17] is Mus musculus. Nature of the experiment: Reno-protective activity in STZ-induced Kunming mouse model of diabetes assessed as reduction in albumin to creatinine ratio at 80 mg/kg, po administered daily via gavage for 8 weeks. The experiment is classed as functional. The conditions noted are these: 1344 h.
Experiment [18] relates to Mus musculus. As to the kind of experiment: Reno-protective activity in STZ-induced Kunming mouse model of diabetes assessed as urinary total protein excretion at 80 mg/kg, po administered daily via gavage for 8 weeks and measured at week 8 relative to control. It is filed as functional.
The target in experiment [19] is Aldo-keto reductase family 1 member B1 (Rattus norvegicus) (UniProt P07943). Nature of the experiment: Uncompetitive inhibition of Wistar rat lens ALR2 at 2.5 mM using D,L-glyeraldehyde as substrate in presence of varying levels of NADPH by double reciprocal plot analysis. The experiment is classed as tissue-based. In a few lines:
as §1

The subject of experiment [20] is Mus musculus. As to the kind of experiment: Antidiabetic activity in STZ-induced Kunming mouse model of diabetes assessed as reduction in blood glucose level at 160 mg/kg, po administered daily via gavage for 8 weeks and measured at week 2. It is filed as functional. The following applies: 336 h, time 2 weeks.
The subject of experiment [21] is Mus musculus. As to the kind of experiment: Reno-protective activity in STZ-induced Kunming mouse model of diabetes assessed as urinary total protein excretion at 80 mg/kg, po administered daily via gavage for 8 weeks and measured at week 6 relative to control. It is filed as functional. The conditions noted are these: time 6 weeks.

`COc1cc(/C=C/c2cccc3c2oc(=O)n3CC(=O)O)ccc1O`: the inhibition in vivo at 160 mg/kg is 19% in the experiment on Mus musculus [1]; 23% with Mus musculus [5]; 79% with Mus musculus [8]; 20% in the experiment on Mus musculus [13]; 35% in the experiment with Mus musculus [20]. For the same compound, the Activity is 36% in the experiment with Mus musculus [2]; 38% in the experiment on Mus musculus [3]; 58% in the experiment on Mus musculus [6]; 177% in the experiment on Mus musculus [9]; 39% in the experiment with Mus musculus [10]; 53% in the experiment with Mus musculus [18]. Moreover, the Activity in the experiment with Mus musculus [21] is 50%. Besides, the IC50 in [4] worked out at 6.9 nM. Further, the inhibition in vivo at 80 mg/kg in the experiment on Mus musculus [7] turned out to be 24%; with Mus musculus [11] it was 9%; with Mus musculus [12], 19%; with Mus musculus [17], 67%. Moreover, the outcome with Mus musculus [14] and with Mus musculus [15] was Active. The inhibition result in experiment [16] and in [19] was “Active” in each case.

The inhibition in vivo is how much of the control response was suppressed. For orientation: IC50 means the concentration that gives 50% inhibition.
